Assay [1] concerns the target T1, Chitinase B (Serratia marcescens, UniProt P11797).
T1 sequence (P11797 whole entry): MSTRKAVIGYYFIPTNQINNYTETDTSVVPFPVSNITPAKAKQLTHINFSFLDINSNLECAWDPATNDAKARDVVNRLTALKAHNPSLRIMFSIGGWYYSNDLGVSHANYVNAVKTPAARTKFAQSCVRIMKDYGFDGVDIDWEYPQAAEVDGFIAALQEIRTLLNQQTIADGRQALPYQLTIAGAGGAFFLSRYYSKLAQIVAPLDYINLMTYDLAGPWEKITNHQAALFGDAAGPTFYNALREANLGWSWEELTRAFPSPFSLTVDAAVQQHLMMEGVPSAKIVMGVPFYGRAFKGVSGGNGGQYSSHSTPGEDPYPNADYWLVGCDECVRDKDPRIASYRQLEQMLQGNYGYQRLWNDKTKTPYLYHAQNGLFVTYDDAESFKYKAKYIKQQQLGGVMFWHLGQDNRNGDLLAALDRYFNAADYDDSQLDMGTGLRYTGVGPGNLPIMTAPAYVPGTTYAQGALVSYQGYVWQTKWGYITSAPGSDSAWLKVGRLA
Description: Displacement of 4-methylumbelliferydiacetyl-chitobiose from Serratia marcescens ChiB. An outline of the steps:
(§1)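 Crude S. marcescens chitinase diluted in 0.1 M phosphate pH 7.0 (ChiA x10, ChiB x40, ChiC1 x4) was mixed with inhibitor in MeOH, buffer and 80 μM (solution added) 4-MU-(GlcNAc)2, then incubated 5 min. Fluorescence (ex 355/em 460 nm) was read every 60 s. The 4-methylumbelliferone production rate was corrected for each inhibitor's quenching using inhibitor plus 4MU mixtures. IC50 came from sigmoidal dose-response fits.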

Assay [2] has as its target T2, Chitinase C1 (Serratia marcescens, UniProt Q700B8).
T2 sequence (Q700B8 whole entry): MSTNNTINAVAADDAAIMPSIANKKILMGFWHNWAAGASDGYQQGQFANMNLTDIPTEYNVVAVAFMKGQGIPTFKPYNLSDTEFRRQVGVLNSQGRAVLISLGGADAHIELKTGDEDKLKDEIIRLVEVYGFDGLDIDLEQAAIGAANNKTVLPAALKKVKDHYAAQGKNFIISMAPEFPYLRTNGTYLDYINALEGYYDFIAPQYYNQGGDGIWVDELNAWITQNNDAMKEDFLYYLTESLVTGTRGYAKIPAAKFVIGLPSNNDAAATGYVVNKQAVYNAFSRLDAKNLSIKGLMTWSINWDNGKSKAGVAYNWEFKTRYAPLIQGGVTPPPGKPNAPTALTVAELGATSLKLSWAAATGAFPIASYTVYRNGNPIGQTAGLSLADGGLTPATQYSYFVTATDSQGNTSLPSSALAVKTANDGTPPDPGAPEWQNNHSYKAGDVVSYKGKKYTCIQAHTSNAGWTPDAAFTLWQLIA
As to the kind of experiment: Displacement of 4-methylumbelliferydiacetyl-chitobiose from Serratia marcescens ChiC. An outline of the steps: as §1

Assay [3] addresses Chitinase A (Serratia marcescens, UniProt P07254). Description: Displacement of 4-methylumbelliferydiacetyl-chitobiose from Serratia marcescens ChiA. An outline of the steps: as §1

*1 amine or outer side, *2 acyl side, *3 side chain or, on linkers, in order; H or OH if unused. Where a SMILES comes first, the peptide text is derived from it. Side-chain parts run from the residue outwards. [ ]: non-standard residue; d: D form. The star is where a group is joined. NMeF = CN[C@@H](Cc1ccccc1)C(=O)O; CO = O=C([*:1])[*:2]; OAll = C=CCO*

What is called IC50 is the concentration that inhibits the measured activity by half.

Chain of Chitinase A (P07254 whole entry): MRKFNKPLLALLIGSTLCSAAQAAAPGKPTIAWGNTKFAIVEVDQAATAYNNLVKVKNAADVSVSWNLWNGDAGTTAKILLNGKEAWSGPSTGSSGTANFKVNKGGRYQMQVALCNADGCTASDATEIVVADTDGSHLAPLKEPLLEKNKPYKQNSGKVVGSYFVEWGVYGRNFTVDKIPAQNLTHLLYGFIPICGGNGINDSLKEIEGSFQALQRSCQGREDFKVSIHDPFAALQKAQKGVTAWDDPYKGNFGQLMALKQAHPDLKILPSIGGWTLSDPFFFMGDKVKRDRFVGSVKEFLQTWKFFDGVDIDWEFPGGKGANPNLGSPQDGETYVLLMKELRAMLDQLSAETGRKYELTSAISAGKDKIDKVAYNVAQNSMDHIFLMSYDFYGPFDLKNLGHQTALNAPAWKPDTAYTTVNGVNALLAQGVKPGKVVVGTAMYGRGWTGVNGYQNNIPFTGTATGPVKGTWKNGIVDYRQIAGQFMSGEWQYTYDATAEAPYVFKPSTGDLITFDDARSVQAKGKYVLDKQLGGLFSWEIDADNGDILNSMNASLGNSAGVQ

Regarding `CNC(=O)NC(=N)NCCC[C@H](NC(C)=O)C(=O)O`, the results for the IC50 in assay [1], in assay [2] and in assay [3] were 260 µM, greater than 30 µM and 31 µM, respectively.
Consider `CNC(=O)NC(=N)NCCC[C@H](NC(=O)[C@@H](C)NC(=O)[C@H](CC(=O)O)NC(C)=O)C(=O)N(C)[C@@H](Cc1ccccc1)C(=O)O`, for which the IC50 in assay [1] is 30 µM; in assay [2], greater than 30 µM; in assay [3], 8.4 µM.
Turning to `C=CCOC(=O)C[C@H](NC(=O)[C@H](Cc1ccccc1)N(C)C(=O)[C@H](CCCN=C(N)NC(=O)NC)NC(=O)[C@@H](C)NC(=O)[C@H](CC(=O)O)NC(C)=O)C(=O)O`, the IC50 in assay [1] is 1 µM; in assay [2], greater than 30 µM; in assay [3], 1.1 µM.
`CNC(=O)NC(N)=NCCC[C@H](NC(=O)[C@@H](C)NC(C)=O)C(=O)O`: the IC50 in assay [1] is 64 µM; in assay [2] it was greater than 30 µM; in assay [3], 6.6 µM.
On to `CNC(=O)NC(N)=NCCC[C@H](NC(=O)[C@@H](C)NC(=O)[C@H](CC(=O)O)NC(C)=O)C(=O)O`, for which the IC50 was 110 µM in assay [1], greater than 30 µM in assay [2] and 32 µM in assay [3].
In the case of `CNC(=O)NC(=N)NCCC[C@H](NC(C)=O)C(=O)N(C)[C@@H](Cc1ccccc1)C(=O)O`, the IC50 in assay [1] was 3.7 µM; in assay [2] it was greater than 30 µM; in assay [3], 0.75 µM.
Take `C=CCOC(=O)C[C@H](NC(=O)[C@H](Cc1ccccc1)N(C)C(=O)[C@H](CCCNC(=N)NC(=O)NC)NC(=O)[C@@H](C)NC(C)=O)C(=O)O`: the IC50 was 0.091 µM in assay [1], greater than 30 µM in assay [2] and 0.025 µM in assay [3].
Take `CNC(=O)NC(=N)NCCC[C@H](NC(=O)[C@@H](C)NC(C)=O)C(=O)N(C)[C@@H](Cc1ccccc1)C(=O)O`: the IC50 is 2.7 µM in assay [1], greater than 30 µM in assay [2] and 0.09 µM in assay [3].
In the case of `C=CCOC(=O)C[C@H](NC(=O)[C@H](Cc1ccccc1)N(C)C(=O)[C@H](CCCNC(=N)NC(=O)NC)NC(C)=O)C(=O)O` (Ac-Arg([CO-NHMe])-[NMeF]-Asp(OAll)-OH), the results for the IC50 in assay [1], in assay [2] and in assay [3] were 0.13 µM, greater than 30 µM and 0.14 µM, respectively.
The matching figures for `CNC(=O)NC(=N)NCCC[C@@H]1NC(=O)[C@@H](C)NC(=O)C[C@@H](C(=O)O)NC(=O)C[C@@H](C(=O)O)NC(=O)[C@H](Cc2ccccc2)N(C)C1=O` [ARGIFIN]: 6.4 µM, greater than 30 µM and 0.025 µM.

For the origin of these results see ChEMBL document CHEMBL1153397, “Argifin; efficient solid phase total synthesis and evaluation of analogues of acyclic peptide” (Bioorg Med Chem, 2009).
